Bioassay records as filed in PubChem.
SIRT5 block: blocks human SIRT5 desuccinylation of peptide; Q9NXA8; Purified SirT5, succinyl-peptide AMC, trypsin-coupled fluorescence; inhibition, % at 15 µM; 330,000 compounds, 1.1% hits; in the data active means inhibition above about 15%
Casp6 inh: caspase-6 (human) enzyme inhibition; purified caspase-6, Z-VEID-R110 cleavage fluorescence; inhibition, % at 12.5 µM; 350,000 compounds, 0.53% hits; AID 686996;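 active means mean inhibition across replicates at least about 35%, with every replicate also reaching that limit, limit read from the data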
Target sequence (P55212 24-179 limits assumed): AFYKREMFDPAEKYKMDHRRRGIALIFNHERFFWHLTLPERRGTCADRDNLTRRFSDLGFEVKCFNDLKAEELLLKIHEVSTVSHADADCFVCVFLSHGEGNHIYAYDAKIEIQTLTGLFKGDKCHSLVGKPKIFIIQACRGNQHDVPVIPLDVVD
Target sequence (P55212 194-293 limits assumed): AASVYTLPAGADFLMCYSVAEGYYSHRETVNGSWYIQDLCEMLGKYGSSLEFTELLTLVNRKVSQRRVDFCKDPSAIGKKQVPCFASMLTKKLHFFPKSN
FGF22 binding-1: binders of recombinant human FGF22 by thermal shift; SYPRO orange fluorescence; percent of sucrose octasulfate shift, DMSO zero; activity (Tm shift, normalised), % at 9.99 µM; 340,000 compounds, 1.5% hits; AID 651658;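 active means mean Tm shift, scaled 0 neutral to 100 positive control, at about 1.3% or above, every replicate too, limit read from the data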
Target sequence (Q9HCT0 whole entry, looked up): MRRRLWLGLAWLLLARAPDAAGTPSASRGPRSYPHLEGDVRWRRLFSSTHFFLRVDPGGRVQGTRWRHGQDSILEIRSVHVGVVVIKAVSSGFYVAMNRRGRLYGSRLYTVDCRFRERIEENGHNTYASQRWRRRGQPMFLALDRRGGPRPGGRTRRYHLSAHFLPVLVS
UCH37 DUB inh: blocks the human deubiquitinase UCH37; purified proteasome/UCH37, Ub-AMC cleavage fluorescence; Q9Y5K5; 330,000 compounds, 0.33% hits; inhibition, % (concentration not given with the values);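 active means mean inhibition over replicate wells above about 20%, limit read from the data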
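Reagent: Ub-AMC substrate; assay system: Proteasome-associated human UCH37 deubiquitinase; controls: no-proteasome and no-compound wells; read-out: % inhibition of Ub-AMC cleavage fluorescence; timing: 30 min preincubation with enzyme, 25 min cleavage at room temperature; signal: AMC fluorescence from Ub-AMC cleavage, excitation 355 nm, emission 460 nm; buffer or medium: Tris-HCl pH 7.4 plus ovalbumin, ATP-MgCl2, DTT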
NSD2 inh: NSD2 (human) methyltransferase inhibition. NSD2 peptide methylation, AlphaScreen, 120 min. inhibition, % at 12.5 µM. O96028. AID 743445. 310,000 compounds, 0.54% hits; in the data active means inhibition above about 50%
FGF22 binding-2: FGF22 (human) binding in thermal shift. shares compounds with FGF22 binding-1. recombinant FGF22 thermal shift, SYPRO orange fluorescence. thermal shift activity, °C (ΔTm) at 38 µM. 1,000 compounds, 2% hits. AID 720646;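 active means fitted rise in melting shift crosses a set limit at or below the top valid dose tested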
SYPRO no-protein: counter-screen for FGF22 binders: compound-only thermal shift, no protein | shares compounds with FGF22 binding-1 | compound-only SYPRO orange thermal shift counter-screen | AC50, µM (top dose mostly 38 µM) | 1,000 compounds, 2% hits | AID 743019;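 active means rising signal whose fitted curve reaches the 0.54 level within the top valid dose, showing a melting point, actives reach about 13 µM in these data; inactive means the rest, including activity in the opposite direction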; further: value is where the raw curve crosses a fixed level and not half-maximal
Large screens that a line does not name were inactive (follow-up assays come after a bar, where shown). Only some compounds are listed: those with a hit (about 2.6% of all), similar ones and a draw of the others.

C[C@H]1CN([C@@H](C)CO)C(=O)c2cc(NC(=O)CCN3CCOCC3)ccc2O[C@H]1CN(C)C(=O)NC1CCCCC1	FGF22 binding-1 3.5 (no result: UCH37 DUB inh, NSD2 inh) | FGF22 binding-2 inactive | SYPRO no-protein inactive
Cc1ccc(S(=O)(=O)NCC(=O)OCC(=O)N2CC(=O)Nc3ccccc32)cc1	none
C[C@H]1CN([C@@H](C)CO)C(=O)c2cccc(NC(=O)Nc3ccc4c(c3)OCO4)c2O[C@H]1CN(C)S(=O)(=O)c1cn(C)cn1	FGF22 binding-1 1.6 (no result: UCH37 DUB inh, NSD2 inh) | FGF22 binding-2 inactive | SYPRO no-protein inactive
Cc1cc(C(=O)Nc2cccc3c2O[C@@H](CN(C)C(=O)NC2CCCCC2)[C@@H](C)CN([C@H](C)CO)C3=O)n(C)n1	FGF22 binding-1 31.9 (no result: UCH37 DUB inh, NSD2 inh) | FGF22 binding-2 inactive | SYPRO no-protein inactive
O=C(CCn1nnc2ccccc21)NN=CCc1ccccc1	none (no result: SIRT5 block, Casp6 inh, FGF22 binding-1, NSD2 inh)
COc1ccc(NC(=O)N(C)C[C@H]2Oc3ccc(NS(=O)(=O)c4ccc(Cl)cc4)cc3C(=O)N([C@H](C)CO)C[C@H]2C)cc1	FGF22 binding-1 1.4 (no result: UCH37 DUB inh, NSD2 inh) | FGF22 binding-2 inactive | SYPRO no-protein inactive
COc1ccc(NC(=O)N(C)C[C@@H]2Oc3ccc(NC(=O)Cc4ccccc4)cc3C(=O)N([C@H](C)CO)C[C@H]2C)cc1	FGF22 binding-1 1.5 (no result: UCH37 DUB inh, NSD2 inh) | FGF22 binding-2 inactive | SYPRO no-protein inactive
CSC(=NS(=O)(=O)c1ccccc1)c1ccccc1	none (no result: SIRT5 block, Casp6 inh, FGF22 binding-1, NSD2 inh)
Cc1noc(C)c1S(=O)(=O)Nc1ccc2c(c1)CC(=O)N([C@H](C)CO)C[C@@H](C)[C@H](CN(C)S(C)(=O)=O)O2	FGF22 binding-1 1.3 (no result: SIRT5 block, Casp6 inh, UCH37 DUB inh, NSD2 inh) | FGF22 binding-2 inactive | SYPRO no-protein inactive
C[C@H](CO)N1C[C@H](C)[C@@H](CN(C)Cc2ccccc2)Oc2c(NS(=O)(=O)c3cccs3)cccc2C1=O	none (no result: UCH37 DUB inh, NSD2 inh)
C/C=C/c1ccc([C@H]2[C@@H](CO)N(C(C)=O)C23CN(C(=O)c2ccc(F)cc2)C3)cc1	FGF22 binding-1 1.4 (no result: UCH37 DUB inh, NSD2 inh) | FGF22 binding-2 inactive | SYPRO no-protein inactive
CCn1c2ccccc2c2cc(/C=N/NC(=O)c3ccncc3)ccc21	FGF22 binding-1 1.5 (no result: UCH37 DUB inh) | FGF22 binding-2 inactive | SYPRO no-protein inactive
O=C(C(=O)N1CCN(C/C=C/c2ccccc2)CC1)c1ccccc1	FGF22 binding-1 14.8 (no result: UCH37 DUB inh, NSD2 inh) | FGF22 binding-2 inactive | SYPRO no-protein inactive
O=C1C(=O)C(c2ccccc2)C(=O)C1c1ccccc1 (stereo not given)	FGF22 binding-1 5.8 | FGF22 binding-2 inactive | SYPRO no-protein inactive
Cc1ccc(S(=O)(=O)Nc2ccc3c(c2)CC(=O)N([C@H](C)CO)C[C@@H](C)[C@H](CN(C)C(=O)Nc2ccccc2)O3)cc1	FGF22 binding-1 2.2 (no result: UCH37 DUB inh, NSD2 inh) | FGF22 binding-2 inactive | SYPRO no-protein inactive
Cc1cc(C=NNC(N)=S)c(C)n1-c1cccc(Cl)c1	none (no result: SIRT5 block, Casp6 inh, FGF22 binding-1, NSD2 inh)
COC(=O)c1ccccc1NC1OC(=O)c2ccccc21 (stereo not given)	none (no result: FGF22 binding-1)
O=[N+]([O-])c1ccc2oc(/C=C/c3ccc(O)cc3)nc2c1	FGF22 binding-1 1.8 (no result: SIRT5 block, UCH37 DUB inh) | FGF22 binding-2 inactive | SYPRO no-protein inactive
C[C@@H]1CN([C@@H](C)CO)C(=O)c2cc(C#Cc3ccccc3)cnc2O[C@@H]1CN(C)CC1CCOCC1	none (no result: UCH37 DUB inh, NSD2 inh)
CC1=CC(c2ccccc2)=NS(=O)(=O)N1	none (no result: NSD2 inh)
C[C@@H]1CN([C@H](C)CO)C(=O)c2cc(-c3cccnc3)cnc2O[C@@H]1CN(C)C	none (no result: UCH37 DUB inh, NSD2 inh)
COc1cccc(C#Cc2ccc([C@H]3[C@H]4CN(S(=O)(=O)c5ccccc5C)CC(=O)N4[C@H]3CO)cc2)c1	FGF22 binding-1 1.4 (no result: SIRT5 block, UCH37 DUB inh, NSD2 inh) | FGF22 binding-2 inactive | SYPRO no-protein inactive
CCCCN(C(=O)c1ccc2c(c1)OCCO2)c1c(N)n(CCCC)c(=O)[nH]c1=O	FGF22 binding-1 21.4 | FGF22 binding-2 inactive | SYPRO no-protein inactive
